Assay results as given in PubChem BioAssay.
The source made the active and inactive calls.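 How the source made its calls, unless noted: active means viability at or below 10% of carrier control in both of two separate runs; inconclusive means viability at or below 10% in only one of the two runs; inactive means the rest.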

Legend:
[1] = Her2 expression decrease, cell viability multiplex – SKBR3 breast tumor cells, AlphaScreen, ATP viability, primary screen (AID 461;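 active means Her2 level under about 52% in both replicate screens, with viability over 70% of control, limit read from the data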;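 on Her2 level: lower value means less Her2 protein in the cells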;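 on viability: percent of carrier control wells set as 100% viability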); details: SKBR3 Her2 protein level, 18-24 h, measured here: SKBR3 viability, ATP luminescence, at 10 µM
[2] = biological target: Receptor tyrosine-protein kinase erbB-2 (Homo sapiens) (UniProt P04626); assay: as above; details: 18-24 h, at 10 µM, stronger effect = lower value
[3] = reduced viability of SK-BR-3 breast cancer cells – cell-based, 24 h, human, pilot screen (AID 572); details: SK-BR-3 viability, CellTiter-Glo luminescence, at 10 µM, stronger effect = lower value;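 further: compound exposure lasted between 18 and 24 h rather than exactly 24 h; 100% = carrier-treated control wells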
[4] = HUVEC growth inhibition – cell-based, human, primary screen (AID 575;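 active means viability at or below 30% in both replicate assays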;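 further: 100% = median of untreated cell wells with 0.1% DMSO on each plate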); details: HUVEC proliferation, CellTiter-Glo luminescence, 72 h; at 10 µM; stronger effect = lower value
Summary of the method: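 system = HUVEC primary cells | amount = 1250 cells/well | buffer or medium = supplemented EBM, 2% fetal bovine serum | dosing = single-point 10 µM, DMSO 0.1% final | times = 72 h compound incubation | detection = CTG luminescence | read-out = % viability relative to median vehicle-well signal on each plate | control set = vehicle and MePR control wells | format = collagen-coated 384-well format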

[5] = H69AR cell proliferation blockers – human, duplicate replicates, primary screen (AID 580;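 active means viability at or under a set limit in both replicates, limit being median viability minus 3 SD, cut at about 48% in these data, passing the limit was not always enough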;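 further: 100% = mean luminescence of untreated wells and 0% = no signal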); details: H69AR lung tumor cells viability, ATP luminescence, 72 h; at 10 µM; stronger effect = lower value
[6] = MRP1 drug-resistance reversers in H69AR cells – cell-based, doxorubicin co-treatment, pilot screen (AID 601;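 active means viability loss from added drug above about 55%, and viability with drug at most 40%, in both replicates, limit read from the data, passing the limit was not always enough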); details: CellTiter-Glo, 72 h, at 10 µM; for differential viability (reversal): stronger effect = higher value
[7] = yeast transport mutant growth inhibition pilot in 384-well plates, post-Golgi transport modulator project (AID 636; in the data active means inhibition above about 31%); details: absorbance 615 nm, about 18 h, stronger effect = higher value
[8] = growth suppression of yeast trafficking mutant, preliminary HTS, modulators of trafficking downstream of Golgi apparatus project, 1536-format plate, OD 615 nm (AID 637; in the data active means inhibition above about 30%); details: yeast transport mutant growth, absorbance 615 nm, 18 h; stronger effect = higher value
[9] = H69AR cells + 2 uM doxorubicin, measured here: viability with 2 uM doxorubicin, stronger effect = lower value
[10] = H69AR cells, compound alone cytotoxicity

Receptor tyrosine-protein kinase erbB-2 (Homo sapiens), sequence (P04626 whole entry, looked up): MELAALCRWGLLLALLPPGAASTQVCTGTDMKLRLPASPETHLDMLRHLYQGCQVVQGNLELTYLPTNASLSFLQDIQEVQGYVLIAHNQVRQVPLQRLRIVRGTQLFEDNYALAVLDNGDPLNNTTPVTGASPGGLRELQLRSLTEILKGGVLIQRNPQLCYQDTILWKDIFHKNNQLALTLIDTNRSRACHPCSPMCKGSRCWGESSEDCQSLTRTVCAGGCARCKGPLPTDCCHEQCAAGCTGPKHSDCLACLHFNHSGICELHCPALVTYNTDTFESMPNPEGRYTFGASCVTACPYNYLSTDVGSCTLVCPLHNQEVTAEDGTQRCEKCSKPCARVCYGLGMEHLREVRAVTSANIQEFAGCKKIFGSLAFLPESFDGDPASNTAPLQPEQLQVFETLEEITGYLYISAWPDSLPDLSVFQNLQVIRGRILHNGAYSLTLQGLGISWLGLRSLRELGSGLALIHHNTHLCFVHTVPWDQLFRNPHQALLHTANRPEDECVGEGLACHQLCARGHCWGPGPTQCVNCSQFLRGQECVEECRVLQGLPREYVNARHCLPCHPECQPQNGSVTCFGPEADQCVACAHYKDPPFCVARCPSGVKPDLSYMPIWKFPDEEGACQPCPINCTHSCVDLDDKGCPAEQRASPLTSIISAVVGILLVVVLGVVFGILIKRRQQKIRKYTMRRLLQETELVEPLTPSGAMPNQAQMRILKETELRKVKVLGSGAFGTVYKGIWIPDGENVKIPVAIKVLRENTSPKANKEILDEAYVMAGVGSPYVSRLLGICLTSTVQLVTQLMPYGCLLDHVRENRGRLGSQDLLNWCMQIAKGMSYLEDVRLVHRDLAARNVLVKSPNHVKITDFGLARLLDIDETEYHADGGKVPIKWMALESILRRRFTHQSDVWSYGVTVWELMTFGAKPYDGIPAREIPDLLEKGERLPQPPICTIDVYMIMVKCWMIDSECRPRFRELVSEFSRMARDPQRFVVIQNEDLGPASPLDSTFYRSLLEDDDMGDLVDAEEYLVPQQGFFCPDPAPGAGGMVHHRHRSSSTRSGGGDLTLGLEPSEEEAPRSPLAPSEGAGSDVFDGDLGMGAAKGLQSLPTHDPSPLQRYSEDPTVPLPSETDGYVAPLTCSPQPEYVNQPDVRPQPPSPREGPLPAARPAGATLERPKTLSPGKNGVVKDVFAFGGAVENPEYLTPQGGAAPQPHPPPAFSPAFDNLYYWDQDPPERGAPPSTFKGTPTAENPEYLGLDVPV

Compound	viability [1] [%]	Her2 level [2]	viability [3]	viability [4]	viability [5]	differential viability (reversal) ([6]; H69AR cells + 2 uM doxorubicin)	viability [6, 9] [%]	viability [6, 10] [%]	inhibition [7]	inhibition [8]
Cn1cnc(S(=O)(=O)NCc2cccs2)c1	102	102% (inactive)	102% (inactive)	96.5% (inactive)	95.5% (inactive)	7.67% (inactive)	87.8	95.5	0.68% (inactive)	-1.9% (inactive)
O=C(CSc1nc2ccccc2c(=O)n1CCC(=O)N1CCCCC1)NCc1ccccc1	102	80% (inactive)	102% (inactive)	99.5% (inactive)	81.8% (inactive)	-13.3% (inactive)	95.1	81.8	-1.84% (inactive)	-2.86% (inactive)
CS(=O)(=O)N1CCCC(C(=O)NCc2ccccc2Cl)C1 (stereo not given)	99	89% (inactive)	99% (inactive)	107% (inactive)	86.5% (inactive)	-4.79% (inactive)	91.3	86.5	-1.3% (inactive)	-0.95% (inactive)
COc1cc(OC)cc(C(=O)N2c3ccc(F)cc3CCC2C)c1 (stereo not given)	94.5	89% (inactive)	94.5% (inactive)	112% (inactive)	97.5% (inactive)	6.82% (inactive)	90.7	97.5	-0.14% (inactive)	-3.02% (inactive)
CCCCCCC1/C(=N/O)CCC1C(=O)OC (stereo not given)	108	95.5% (inactive)	108% (inactive)	109% (inactive)	83.2% (inactive)	-1.02% (inactive)	84.2	83.2	-8.44% (inactive)	-5.71% (inactive)
CN(Cc1ccccc1)c1nc2c(c(=O)[nH]c(=O)n2C)n1Cc1ccccc1Cl	114	87.5% (inactive)	114% (inactive)	82.2% (inactive)	85.4% (inactive)	4.96% (inactive)	80.4	85.4	-5.2% (inactive)	8.36% (inactive)
Cc1ccc2cc(CN(Cc3ccc4c(c3)OCO4)Cc3nnnn3Cc3ccco3)c(=O)[nH]c2c1C	98.5	97% (inactive)	98.5% (inactive)	85.1% (inactive)	79.6% (inactive)	13.3% (inactive)	66.4	79.6	-1.33% (inactive)	-3.17% (inactive)
COc1ccc(C(C)=O)c(OC(=O)c2ccc(OC)c(OC)c2)c1	104	88.5% (inactive)	104% (inactive)	92.8% (inactive)	98.6% (inactive)	1.11% (inactive)	97.5	98.6	-6.4% (inactive)	-3.33% (inactive)
CN(Cc1nc(-c2ccncc2)no1)S(=O)(=O)c1ccccc1	99.5	79% (inactive)	99.5% (inactive)	96.3% (inactive)	95.7% (inactive)	7.03% (inactive)	88.7	95.7	-7.57% (inactive)	0.79% (inactive)
CC(C)CNS(=O)(=O)c1ccc(OCC(=O)Nc2ccc3c(c2)OCO3)c(Cl)c1	89.5	66% (inactive)	89.5% (inactive)	58.6% (inactive)	66.7% (inactive)	-2.31% (inactive)	69	66.7	-5.39% (inactive)	-0.67% (inactive)
CCCCN(C)CCCNC(=O)CC1Oc2ccccc2NC1=O (stereo not given)	86.5	91.5% (inactive)	86.5% (inactive)	104% (inactive)	93.4% (inactive)	-7.03% (inactive)	100	93.4	-4.53% (inactive)	2.95% (inactive)
c1cncc(-c2nnc3sc(-c4ccco4)nn23)c1	118	106% (inactive)	118% (inactive)	99.5% (inactive)	91.5% (inactive)	-6.86% (inactive)	98.3	91.5	-5.39% (inactive)	4.68% (inactive)
CCOc1ccc(OCC)c(NC(=O)CCCN2C(=O)c3cccnc3C2=O)c1	110	128% (inactive)	110% (inactive)	110% (inactive)	85.8% (inactive)	-2.52% (inactive)	88.3	85.8	0.81% (inactive)	7.14% (inactive)
O=C(CCc1ccccc1)Nc1ccncc1	110	119% (inactive)	110% (inactive)	103% (inactive)	97.8% (inactive)	5.17% (inactive)	92.6	97.8	0.65% (inactive)	-5.33% (inactive)
COc1ccc(OC)c(NC(=O)CSc2ncccc2C(=O)O)c1	104	98% (inactive)	104% (inactive)	100% (inactive)	104% (inactive)	7.42% (inactive)	96.4	104	-3.29% (inactive)	-3.45% (inactive)
CCOc1ccccc1NS(=O)(=O)c1c(C)noc1C	97.5	93.5% (inactive)	97.5% (inactive)	91.3% (inactive)	109% (inactive)	16.6% (inactive)	92.1	109	-3.42% (inactive)	-0.95% (inactive)
Cc1ccc(-c2cc(C(=O)Nc3cc(C)ccc3C)[nH]n2)c(O)c1	102	88% (inactive)	102% (inactive)	109% (inactive)	92.4% (inactive)	2.75% (inactive)	89.6	92.4	-3.16% (inactive)	-1.9% (inactive)
COc1ccc(-c2cc(C(=O)N3CCN(Cc4ccccc4)CC3)no2)cc1OC	99	64.5% (inactive)	99% (inactive)	81.5% (inactive)	98.5% (inactive)	20.8% (inactive)	77.8	98.5	-5.68% (inactive)	9% (inactive)
CNC(=O)CSc1nnc(-c2ccc(S(=O)(=O)N3CCCC3)cc2)n1-c1cccc(C)c1C	79.5	78.5% (inactive)	79.5% (inactive)	86.4% (inactive)	88.9% (inactive)	11.7% (inactive)	77.2	88.9	-4.86% (inactive)	-1.15% (inactive)
C=CCSC1=C(C#N)C(c2ccccc2OCC)CC(=O)N1 (stereo not given)	94	81% (inactive)	94% (inactive)	88.3% (inactive)	95.3% (inactive)	3.58% (inactive)	91.8	95.3	-5.39% (inactive)	0.5% (inactive)
Cc1ccc(S(=O)(=O)NCCC(=O)OCn2nnc3ccccc3c2=O)cc1	95.5	82.5% (inactive)	95.5% (inactive)	83.8% (inactive)	95.1% (inactive)	-13.1% (inactive)	108	95.1	-2.37% (inactive)	1.27% (inactive)
COc1cccc(-c2cc(C(=O)N3CCc4ccccc4C3)no2)c1	99.5	104% (inactive)	99.5% (inactive)	67.7% (inactive)	96.8% (inactive)	-5.97% (inactive)	103	96.8	-8.51% (inactive)	-4.59% (inactive)
CCOC(=O)C1=C(C)Nc2nnnn2C1c1c[nH]c2ccccc12 (stereo not given)	110	94% (inactive)	110% (inactive)	77.3% (inactive)	104% (inactive)	7.95% (inactive)	95.8	104	-2.93% (inactive)	15.6% (inactive)
Cc1ccc(-c2nc(=S)c3c(n2Cc2ccco2)CCCC3)cc1	79	79% (inactive)	79% (inactive)	86.9% (inactive)	10.3% (active)	-0.31% (inactive)	10.6	10.3	-1.47% (inactive)	-5.32% (inactive)
COc1ccc(CC(=O)Nc2ccc(-c3nnc(-c4ccc(C)cc4)o3)cc2)cc1	114	81.5% (inactive)	114% (inactive)	69.9% (inactive)	4.72% (active)	-0.04% (inactive)	4.76	4.72	-1.58% (inactive)	-1.75% (inactive)
O=C1CC(Cc2ccccc2)C(=O)N1CCCn1ccnc1 (stereo not given)	101	102% (inactive)	101% (inactive)	103% (inactive)	92.2% (inactive)	8.18% (inactive)	84	92.2	-3.85% (inactive)	-0.5% (inactive)
O=C(COc1nnc2ccccn12)N1CCN(S(=O)(=O)c2ccccc2)CC1	107	86% (inactive)	107% (inactive)	98.8% (inactive)	97.2% (inactive)	13.2% (inactive)	84	97.2	-5.13% (inactive)	-5.09% (inactive)
CCOC(=O)c1c(C)c(C(=O)NCCN2CCOCC2)c(C)n1C	89.5	91% (inactive)	89.5% (inactive)	107% (inactive)	86.7% (inactive)	-3.83% (inactive)	90.5	86.7	-10.7% (inactive)	1.11% (inactive)
